# Published values collected from several papers.
# Protocols differ between the studies behind these lines.
# Target: Protein kinase C theta type (PRKCQ, Homo sapiens, UniProt Q04759)
SMILES,test,setting,remaining binding [%]
FC(F)(F)Oc1cccc(-c2cnc3ccc(-c4ccncc4)nn23)c1,"cell-free assay, competition with immobilised ligand",5 µM,85
Cc1c(NC(=O)c2cc(C(N)=O)nc3cc(F)ccc23)c(C(F)(F)F)nn1Cc1ccc(C#N)cc1,"cell-free assay, competition with immobilised ligand",1 µM,80
CN(C)c1nccc(-c2cnc3ncccn23)n1,binding,1 µM,75
C=CC(=O)N1CCC(C(=O)NCC(=O)N2CCN(c3nc(-c4cnc(N)nc4C(F)F)nc(N4CCOCC4)n3)CC2)CC1,"binding, competition with immobilised ligand",1 µM,83
Cc1cnc(Nc2ccc(C(=O)N3CCC(N4CCCC4)CC3)cc2)nc1-c1cc2ccccc2s1,"binding, competition with immobilised ligand",1 µM,27
CN(c1ccnc(CNc2nc(Nc3ccc4c(c3)CC(=O)N4)ncc2C(F)(F)F)n1)S(C)(=O)=O,"cell-free assay, competition with immobilised ligand",1 µM,55
O=C(c1ccc(Nc2nccc(-c3cc4ccccc4s3)n2)cc1)N1CCC(N2CCCC2)CC1,"binding, competition with immobilised ligand",1 µM,56
O=C(NCC1CCOCC1)c1n[nH]cc1NC(=O)c1c(F)cccc1F,"binding, competition with immobilised ligand",1 µM,100
COc1ccc2c(c1)O[C@@H](c1ccc(OC)c(OC)c1)C[C@H]2NC(=O)C1(c2ccc3c(c2)OC(F)(F)O3)CC1,"cell-free assay, competition with immobilised ligand",1 µM,98
c1cncc(-c2cccc(Nc3nccc(NC4CCCCC4)n3)c2)c1,"binding, competition with immobilised ligand",10 µM,8.3
CC1CCCN1c1nccc(-c2cnn3ncccc23)n1 (stereo not shown),binding,1 µM,100
O=C(NCCCN1CCOCC1)c1ccc(Nc2ncc(Cl)c(-c3ccc(Cl)s3)n2)cc1,"binding, competition with immobilised ligand",1 µM,100
COc1cnc(Nc2cccc(S(N)(=O)=O)c2)nc1N1CCN(c2ccccc2)CC1,"binding, competition with immobilised ligand",1 µM,94
COc1ncc2cc3ccccc3nc2c1C#N,"cell-free assay, competition with immobilised ligand",5 µM,94
C[C@@H]1CCN(c2nccc(-c3cnn4ncccc34)n2)C1,binding,1 µM,67
CS(=O)(=O)N1CCCC(NC(=O)[C@H](CCC2CCCCC2)NC(=O)c2ccc(CNc3ncnc4c3nnn4-c3ccccc3)cc2)C1 (stereo partly shown),"cell-free assay, competition with immobilised ligand",0.1 µM,90
CN(c1nccc(-c2cnn3ncccc23)n1)C1CC1,binding,1 µM,100
Nc1ncc2c(n1)-c1c([nH]c3ccc(C#CC4CC4)cc13)CCCC2,"binding, competition with immobilised ligand",1 µM,98
N[C@H]1CCN(c2nccc(-c3cnn4ncccc34)n2)C1,binding,1 µM,74
CO[C@H]1CC[C@H](CNc2ccc(S(=O)(=O)NC(=O)c3ccc(N4CCN(CC5=C(c6ccc(Cl)cc6)CC(C)(C)CC5)CC4)cc3Oc3cnc4[nH]ccc4c3)cc2[N+](=O)[O-])CC1,"cell-free assay, competition with immobilised ligand",1 µM,89
Cc1cnn2ncc(-c3ccnc(N(C)C)n3)c2c1,binding,1 µM,99
CCOCCn1cc(C(=O)Nc2ccc(-n3nc(-c4cccnc4)cc3C(F)(F)F)cn2)ccc1=O,"cell-free assay, competition with immobilised ligand",1 µM,73
